Test system: Rattus norvegicus
Experiment: Ulcerogenic activity in albino rat carrageenan-induced paw edema model assessed as ulcer index at 0.28 mmol/kg, po (reference value: 0.60 +/- 0.05)
Assay type: toxicity, organism-based
Settings: in vivo; call rule not given here
Procedure, shortened: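 Rats given the compound orally at 0.28 mmol/kg, suspended in 0.5% aqueous CMC; vehicle-only control, n = 4 per group. Gastric ulcers graded by area: I (<1 mm²), II (1–3 mm²), III (>3 mm²). Ulcer index = 1×(level I count) + 2×(level II) + 3×(level III). Mean ± SEM, one-way ANOVA versus control.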

SMILES | UI
CCn1c(SCC(=O)Nc2ccc(/C(C)=N/O)cc2)nnc1-c1ccccc1 | 1.18
CCn1c(SCC(=O)Nc2ccc(/C(C)=N/O)cc2)nnc1-c1cc(OC)c(OC)c(OC)c1 | 0.83
COc1cc(-c2nnc(SCC(=O)Nc3ccc(/C(C)=N/O)cc3)n2-c2ccccc2)cc(OC)c1OC | 2.21
COc1ccc2c(c1)c(CC(=O)O)c(C)n2C(=O)c1ccc(Cl)cc1 [INDOMETHACIN] | 63.34

Test system: not listed separately
Experiment: Induction of nitric oxide release in phosphate buffer at 10^-4 M at pH 7.4 after 5 hrs by Griess colorimetric method in presence of N-acetylcysteine
Assay type: physicochemical
Settings: pH 7.4, 5 h, 100 µM
Procedure, shortened: (§1)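 Final drug concentration 10^-4 M, added from DMF into 1:1 50 mM phosphate buffer (pH 7.4)/MeOH containing 5 × 10^-4 M N-acetylcysteine, at 37 °C. Nitrite read with Griess reagent after 10 min at room temperature, absorbance at 546 nm. Calibration with sodium nitrite standards (10–80 nmol/ml). Reported as mol NO per mol, n = 4 reaction mixtures.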

SMILES | Activity
CCn1c(SCC(=O)Nc2ccc(/C(C)=N/O)cc2)nnc1-c1ccccc1 | 0.14 mol/mol
CCn1c(SCC(=O)Nc2ccc(/C(C)=N/O)cc2)nnc1-c1cc(OC)c(OC)c(OC)c1 | 0.15 mol/mol
COc1cc(-c2nnc(SCC(=O)Nc3ccc(/C(C)=N/O)cc3)n2-c2ccccc2)cc(OC)c1OC | 0.15 mol/mol

Test system: Rattus norvegicus
Experiment: Gastrointestinal toxicity in albino rat carrageenan-induced paw edema model assessed as acute inflammatory cell infiltrating its whole thickness at 0.28 mmol/kg, po by hematoxylin and eosin staining-based light microscopic analysis
Assay type: organism-based
Settings: in vivo
Procedure, shortened: (§2)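 Rats were dosed orally at 0.28 mmol/kg, suspended in 0.5% aqueous CMC; vehicle-only animals served as controls. After ulcer scoring, stomach sections were stained with haematoxylin and eosin: acid-alcohol differentiation, then 1% eosin for 10 min. Sections were dehydrated, cleared in xylene, mounted and examined by light microscopy.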

SMILES | Activity
COc1ccc2c(c1)c(CC(=O)O)c(C)n2C(=O)c1ccc(Cl)cc1 [INDOMETHACIN] | Toxic

Test system: Rattus norvegicus
Experiment: Antiinflammatory activity in albino rat assessed as inhibition of carrageenan-induced paw edema at 0.28 mmol/kg, po administered 30 mins prior to carrageenan-challenge measured after 5 hrs relative to control
Assay type: functional
Settings: not given
Procedure, shortened: (§3)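 Male albino rats in groups of four were fasted 24 h with water allowed. Dosing was oral at 0.28 mmol/kg, suspended in 0.5% w/v CMC; controls got CMC alone. After 30 min, 0.1 ml of 1% carrageenan in saline went subplantar into the right hind paw and saline into the left. Paw thickness was read by caliper before and at 1–5 h. % inhibition = [(VR−VL)control−(VR−VL)treated]/(VR−VL)control ×100. Mean ± SEM, n = 4, one-way ANOVA vs control.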

SMILES | inhibition in vivo at 280 µmol/kg
CCn1c(SCC(=O)Nc2ccc(/C(C)=N/O)cc2)nnc1-c1ccccc1 | 66%
CCn1c(SCC(=O)Nc2ccc(/C(C)=N/O)cc2)nnc1-c1cc(OC)c(OC)c(OC)c1 | 61%
COc1cc(-c2nnc(SCC(=O)Nc3ccc(/C(C)=N/O)cc3)n2-c2ccccc2)cc(OC)c1OC | 70%
COc1ccc2c(c1)c(CC(=O)O)c(C)n2C(=O)c1ccc(Cl)cc1 [INDOMETHACIN] | 87%

Test system: Rattus norvegicus
Experiment: Gastrointestinal toxicity in albino rat carrageenan-induced paw edema model assessed as severe atrophic gastritis and gland atrophy at 0.28 mmol/kg, po by hematoxylin and eosin staining-based light microscopic analysis
Assay type: organism-based
Settings: in vivo
Procedure, shortened: as §2

SMILES | Activity
COc1ccc2c(c1)c(CC(=O)O)c(C)n2C(=O)c1ccc(Cl)cc1 [INDOMETHACIN] | Toxic

Test system: Rattus norvegicus
Experiment: Gastrointestinal toxicity in albino rat carrageenan-induced paw edema model assessed as destruction of surface epithelium and epithelial lining of gastric pits at 0.28 mmol/kg, po by hematoxylin and eosin staining-based light microscopic analysis
Assay type: organism-based, Stomach
Settings: in vivo
Procedure, shortened: as §2

SMILES | Activity
COc1ccc2c(c1)c(CC(=O)O)c(C)n2C(=O)c1ccc(Cl)cc1 [INDOMETHACIN] | Toxic

Test system: Rattus norvegicus
Experiment: Antiinflammatory activity in albino rat assessed as inhibition of carrageenan-induced paw edema at 0.28 mmol/kg, po administered 30 mins prior to carrageenan-challenge measured after 1 hr relative to control
Assay type: functional
Settings: not given
Procedure, shortened: as §3

SMILES | inhibition in vivo at 280 µmol/kg
CCn1c(SCC(=O)Nc2ccc(/C(C)=N/O)cc2)nnc1-c1ccccc1 | 54%
CCn1c(SCC(=O)Nc2ccc(/C(C)=N/O)cc2)nnc1-c1cc(OC)c(OC)c(OC)c1 | 29%
COc1cc(-c2nnc(SCC(=O)Nc3ccc(/C(C)=N/O)cc3)n2-c2ccccc2)cc(OC)c1OC | 59%
COc1ccc2c(c1)c(CC(=O)O)c(C)n2C(=O)c1ccc(Cl)cc1 [INDOMETHACIN] | 51%

Test system: Rattus norvegicus
Experiment: Gastrointestinal toxicity in albino rat carrageenan-induced paw edema model assessed as apoptotic glandular epithelial cells at 0.28 mmol/kg, po by hematoxylin and eosin staining-based light microscopic analysis
Assay type: organism-based, Epithelial cell
Settings: in vivo
Procedure, shortened: as §2

SMILES | Activity
COc1ccc2c(c1)c(CC(=O)O)c(C)n2C(=O)c1ccc(Cl)cc1 [INDOMETHACIN] | Toxic

Test system: not listed separately
Experiment: Induction of nitric oxide release in phosphate buffer at 10^-4 M at pH 7.4 after 4 hrs by Griess colorimetric method in presence of N-acetylcysteine
Assay type: physicochemical
Settings: pH 7.4, 4 h, 100 µM
Procedure, shortened: as §1

SMILES | Activity
CCn1c(SCC(=O)Nc2ccc(/C(C)=N/O)cc2)nnc1-c1ccccc1 | 0.21 mol/mol
CCn1c(SCC(=O)Nc2ccc(/C(C)=N/O)cc2)nnc1-c1cc(OC)c(OC)c(OC)c1 | 0.22 mol/mol
COc1cc(-c2nnc(SCC(=O)Nc3ccc(/C(C)=N/O)cc3)n2-c2ccccc2)cc(OC)c1OC | 0.25 mol/mol

Test system: Rattus norvegicus
Experiment: Antiinflammatory activity in albino rat assessed as inhibition of carrageenan-induced paw edema at 0.28 mmol/kg, po administered 30 mins prior to carrageenan-challenge measured after 4 hrs relative to control
Assay type: functional
Settings: not given
Procedure, shortened: as §3

SMILES | inhibition in vivo at 280 µmol/kg
CCn1c(SCC(=O)Nc2ccc(/C(C)=N/O)cc2)nnc1-c1ccccc1 | 77%
CCn1c(SCC(=O)Nc2ccc(/C(C)=N/O)cc2)nnc1-c1cc(OC)c(OC)c(OC)c1 | 70%
COc1cc(-c2nnc(SCC(=O)Nc3ccc(/C(C)=N/O)cc3)n2-c2ccccc2)cc(OC)c1OC | 75%
COc1ccc2c(c1)c(CC(=O)O)c(C)n2C(=O)c1ccc(Cl)cc1 [INDOMETHACIN] | 83%

Test system: Rattus norvegicus
Experiment: Gastrointestinal toxicity in albino rat carrageenan-induced paw edema model assessed as capillary vasodilatation of lamina propria associated with accumulation of edema fluid at 0.28 mmol/kg, po by hematoxylin and eosin staining-based light microscopic analysis
Assay type: organism-based
Settings: in vivo
Procedure, shortened: as §2

SMILES | Activity
COc1ccc2c(c1)c(CC(=O)O)c(C)n2C(=O)c1ccc(Cl)cc1 [INDOMETHACIN] | Toxic

Test system: Rattus norvegicus
Experiment: Antiinflammatory activity in albino rat assessed as inhibition of carrageenan-induced paw edema at 0.28 mmol/kg, po administered 30 mins prior to carrageenan-challenge measured after 3 hrs relative to control
Assay type: functional
Settings: not given
Procedure, shortened: as §3

SMILES | inhibition in vivo at 280 µmol/kg
CCn1c(SCC(=O)Nc2ccc(/C(C)=N/O)cc2)nnc1-c1ccccc1 | 65%
CCn1c(SCC(=O)Nc2ccc(/C(C)=N/O)cc2)nnc1-c1cc(OC)c(OC)c(OC)c1 | 70%
COc1cc(-c2nnc(SCC(=O)Nc3ccc(/C(C)=N/O)cc3)n2-c2ccccc2)cc(OC)c1OC | 66%
COc1ccc2c(c1)c(CC(=O)O)c(C)n2C(=O)c1ccc(Cl)cc1 [INDOMETHACIN] | 74%

Test system: not listed separately
Experiment: Induction of nitric oxide release in HCl buffer at 10^-4 M at pH 1 after 1 hr by Griess colorimetric method in presence of N-acetylcysteine
Assay type: physicochemical
Settings: pH 1, 1 h, 100 µM
Procedure, shortened: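 Same Griess nitrite procedure at 10^-4 M final drug with N-acetylcysteine at 37 °C, but with 0.1 N HCl (pH 1) in place of the pH 7.4 phosphate buffer. Absorbance at 546 nm against a sodium nitrite calibration curve.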

SMILES | Activity
CCn1c(SCC(=O)Nc2ccc(/C(C)=N/O)cc2)nnc1-c1ccccc1 | Not Active
CCn1c(SCC(=O)Nc2ccc(/C(C)=N/O)cc2)nnc1-c1cc(OC)c(OC)c(OC)c1 | Not Active
COc1cc(-c2nnc(SCC(=O)Nc3ccc(/C(C)=N/O)cc3)n2-c2ccccc2)cc(OC)c1OC | Not Active

Test system: not listed separately
Experiment: Induction of nitric oxide release in phosphate buffer at 10^-4 M at pH 7.4 after 1 hr by Griess colorimetric method in presence of N-acetylcysteine
Assay type: physicochemical
Settings: pH 7.4, 1 h, 100 µM
Procedure, shortened: as §1

SMILES | Activity
CCn1c(SCC(=O)Nc2ccc(/C(C)=N/O)cc2)nnc1-c1ccccc1 | 0.11 mol/mol
CCn1c(SCC(=O)Nc2ccc(/C(C)=N/O)cc2)nnc1-c1cc(OC)c(OC)c(OC)c1 | 0.12 mol/mol
COc1cc(-c2nnc(SCC(=O)Nc3ccc(/C(C)=N/O)cc3)n2-c2ccccc2)cc(OC)c1OC | 0.11 mol/mol

Test system: Rattus norvegicus
Experiment: Gastrointestinal toxicity in albino rat carrageenan-induced paw edema model assessed as decrease in thickness of gastric mucosa with marked loss of mucosal membrane at areas of ulceration at 0.28 mmol/kg, po by hematoxylin and eosin staining-based light microscopic analysis
Assay type: organism-based
Settings: in vivo
Procedure, shortened: as §2

SMILES | Activity
COc1ccc2c(c1)c(CC(=O)O)c(C)n2C(=O)c1ccc(Cl)cc1 [INDOMETHACIN] | Toxic

Test system: not listed separately
Experiment: Induction of nitric oxide release in phosphate buffer at 10^-4 M at pH 7.4 after 2 hrs by Griess colorimetric method in presence of N-acetylcysteine
Assay type: physicochemical
Settings: pH 7.4, 2 h, 100 µM
Procedure, shortened: as §1

SMILES | Activity
CCn1c(SCC(=O)Nc2ccc(/C(C)=N/O)cc2)nnc1-c1ccccc1 | 0.17 mol/mol
CCn1c(SCC(=O)Nc2ccc(/C(C)=N/O)cc2)nnc1-c1cc(OC)c(OC)c(OC)c1 | 0.13 mol/mol
COc1cc(-c2nnc(SCC(=O)Nc3ccc(/C(C)=N/O)cc3)n2-c2ccccc2)cc(OC)c1OC | 0.14 mol/mol

Test system: not listed separately
Experiment: Induction of nitric oxide release in phosphate buffer at 10^-4 M at pH 7.4 after 3 hrs by Griess colorimetric method in presence of N-acetylcysteine
Assay type: physicochemical
Settings: pH 7.4, 3 h, 100 µM
Procedure, shortened: as §1

SMILES | Activity
CCn1c(SCC(=O)Nc2ccc(/C(C)=N/O)cc2)nnc1-c1ccccc1 | 0.2 mol/mol
CCn1c(SCC(=O)Nc2ccc(/C(C)=N/O)cc2)nnc1-c1cc(OC)c(OC)c(OC)c1 | 0.14 mol/mol
COc1cc(-c2nnc(SCC(=O)Nc3ccc(/C(C)=N/O)cc3)n2-c2ccccc2)cc(OC)c1OC | 0.16 mol/mol

Test system: Rattus norvegicus
Experiment: Antiinflammatory activity in albino rat assessed as inhibition of carrageenan-induced paw edema at 0.28 mmol/kg, po administered 30 mins prior to carrageenan-challenge measured after 2 hrs relative to control
Assay type: functional
Settings: not given
Procedure, shortened: as §3

SMILES | inhibition in vivo at 280 µmol/kg
CCn1c(SCC(=O)Nc2ccc(/C(C)=N/O)cc2)nnc1-c1ccccc1 | 57%
CCn1c(SCC(=O)Nc2ccc(/C(C)=N/O)cc2)nnc1-c1cc(OC)c(OC)c(OC)c1 | 49%
COc1cc(-c2nnc(SCC(=O)Nc3ccc(/C(C)=N/O)cc3)n2-c2ccccc2)cc(OC)c1OC | 62%
COc1ccc2c(c1)c(CC(=O)O)c(C)n2C(=O)c1ccc(Cl)cc1 [INDOMETHACIN] | 67%

Test system: not listed separately
Experiment: Induction of nitric oxide release in phosphate buffer at 10^-4 M at pH 7.4 after 6 hrs by Griess colorimetric method in presence of N-acetylcysteine
Assay type: physicochemical
Settings: pH 7.4, 6 h, 100 µM
Procedure, shortened: as §1

SMILES | Activity
CCn1c(SCC(=O)Nc2ccc(/C(C)=N/O)cc2)nnc1-c1ccccc1 | 0.12 mol/mol
CCn1c(SCC(=O)Nc2ccc(/C(C)=N/O)cc2)nnc1-c1cc(OC)c(OC)c(OC)c1 | 0.14 mol/mol
COc1cc(-c2nnc(SCC(=O)Nc3ccc(/C(C)=N/O)cc3)n2-c2ccccc2)cc(OC)c1OC | 0.14 mol/mol

— ChEMBL document CHEMBL3102806, “1,2,4-Triazole/oxime hybrids as new strategy for nitric oxide donors: Synthesis, anti-inflammatory, ulceroginicity and antiproliferative activities” (Eur J Med Chem, 2014)
